Experimental data as given in ChEMBL document CHEMBL4265954, “Discovery of potent liver-selective stearoyl-CoA desaturase-1 (SCD1) inhibitors, thiazole-4-acetic acid derivatives, for the treatment of diabetes, hepatic steatosis, and obesity” (Eur J Med Chem, 2018).

Legend:
[1] = Tmax in C57BL/6J mouse at 10 mg/kg, po; assay type: ADME, organism-based; conditions: in vivo
In short: (§1)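 Two male C57BL/6J mice per route, 10 mg/kg po and 1 mg/kg iv. Plasma concentration–time profiles gave Cmax, tmax, terminal half-life and AUC0-inf. Bioavailability was derived from the po and iv data.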

[2] = Oral bioavailability in C57BL/6J mouse at 10 mg/kg; assay type: ADME, organism-based; conditions: in vivo; in short: as §1
[3] = Metabolic stability in mouse liver S9 fraction after 1 hr; assay type: ADME, subcellular; conditions: read-out: Stability
Cytochrome P450 2A6 = target: T1, Cytochrome P450 2A6 (Homo sapiens, UniProt P11509); assay: Inhibition of CYP2A6 (unknown origin); assay type: ADME
T1 sequence (P11509 whole entry): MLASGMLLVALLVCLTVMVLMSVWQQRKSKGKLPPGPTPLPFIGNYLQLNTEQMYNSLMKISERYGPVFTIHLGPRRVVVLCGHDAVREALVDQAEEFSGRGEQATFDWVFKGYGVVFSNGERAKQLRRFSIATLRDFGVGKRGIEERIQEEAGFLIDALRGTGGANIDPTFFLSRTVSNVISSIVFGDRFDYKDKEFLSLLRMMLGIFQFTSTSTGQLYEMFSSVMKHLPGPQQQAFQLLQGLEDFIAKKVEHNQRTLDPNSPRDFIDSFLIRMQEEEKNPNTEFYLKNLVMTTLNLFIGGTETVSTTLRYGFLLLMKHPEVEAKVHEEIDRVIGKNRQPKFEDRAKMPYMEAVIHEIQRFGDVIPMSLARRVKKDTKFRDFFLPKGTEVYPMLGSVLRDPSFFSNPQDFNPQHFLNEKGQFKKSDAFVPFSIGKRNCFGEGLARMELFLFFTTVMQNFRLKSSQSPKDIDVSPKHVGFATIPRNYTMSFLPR

[4] = AUC in Sprague-Dawley rat at 100 mg/kg, po; assay type: ADME, organism-based; conditions: in vivo
In short: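 Male 6-week-old SD rats, 5 per group, dosed orally once daily for 2 weeks as a suspension in 0.5% methylcellulose aqueous solution. Plasma drug levels taken 24 h after dosing on days 1, 5 and 10. Exposure figure is from this 2-week repeat-dose toxicity study.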

[5] = Oral bioavailability in Sprague-Dawley rat at 10 mg/kg; assay type: ADME, organism-based; conditions: in vivo
In short: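 Two male Sprague-Dawley rats per route, 10 mg/kg po and 1 mg/kg iv. Cmax, tmax, terminal-phase half-life and AUC0-inf were taken from plasma concentration–time curves. Bioavailability was derived from the po and iv data.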

Stearoyl-CoA desaturase = target: T2, Stearoyl-CoA desaturase (Homo sapiens, UniProt O00767); assay: Inhibition of recombinant human SCD1 expressed in baculovirus expression system assessed as reduction in [3H]H2O production using stearoyl [9,10-3H]CoA as substrate in presence of NADH incubated for 30 mins by scintillation counting method
T2 sequence (O00767 whole entry): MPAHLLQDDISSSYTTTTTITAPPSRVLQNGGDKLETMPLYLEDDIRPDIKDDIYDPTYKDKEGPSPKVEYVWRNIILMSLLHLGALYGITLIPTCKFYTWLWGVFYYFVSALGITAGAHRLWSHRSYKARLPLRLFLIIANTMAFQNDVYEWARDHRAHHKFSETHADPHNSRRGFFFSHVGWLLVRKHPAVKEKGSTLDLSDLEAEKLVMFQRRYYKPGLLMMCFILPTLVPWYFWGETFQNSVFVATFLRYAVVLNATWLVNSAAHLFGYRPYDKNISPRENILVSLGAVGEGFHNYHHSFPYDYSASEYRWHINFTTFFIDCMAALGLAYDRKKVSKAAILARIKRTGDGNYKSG
In short: (§2)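 Desaturation of [9,10-3H]stearoyl-CoA measured as released [3H]H2O. Water was separated from charcoal-adsorbed substrate by filtration and counted by scintillation. Remaining activity = (compound − background)/(control − background). DMSO wells served as control and pre-stopped wells as background. IC50 was interpolated from the two points bracketing 50%.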

Mus musculus = assay: Antidiabetic activity in high fat diet fed C57BL/6J mouse assessed as reduction in plasma glucose AUC (0 to 120 mins) administered orally as diet mixture for 43 days and measured on day 22 of administration after overnight fasting by OGTT method; assay type: functional, organism-based
In short: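 Male? not stated. C57BL/6J mice fed high fat diet for one month, then given compound as HFD admixture (0.0040% or 0.0133%) for ~3 or 10 mg/kg/day over 43 days (10–16 weeks of age); controls on normal chow or HFD. Day 22: overnight fast, glucose load 1 g/kg; plasma glucose at 0, 0.5, 1, 2 h, AUC calculated; n=5–8, mean ± SD, Dunnett's test.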

Rattus norvegicus = assay: Ex vivo inhibition of SCD1 in high sucrose diet Sprague-Dawley rat liver treated orally for 6 hrs followed by incubation with [14C]stearoyl-CoA substrate for 10 mins by TLC assay; assay type: functional, organism-based
In short: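 Sprague-Dawley rats on a high sucrose diet, given oral 1 or 10 mg/kg. Liver, epididymal adipose and eyelid were taken 6 h later and homogenized. S9 SCD activity was measured by [14C]stearoyl-CoA conversion to oleate and quantified by AgNO3 TLC imaging. Result is % remaining activity versus control, mean ± SD, n=3.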

Acyl-CoA desaturase 1 [6] = target: T3, Acyl-CoA desaturase 1 (Rattus norvegicus, UniProt P07308); assay: Inhibition of rat liver microsome SCD assessed as reduction in [3H]H2O production using stearoyl [9,10-3H]CoA as substrate in presence of NADH incubated for 30 mins by scintillation counting method; assay type: microsomes; in short: as §2
T3 sequence (P07308 whole entry): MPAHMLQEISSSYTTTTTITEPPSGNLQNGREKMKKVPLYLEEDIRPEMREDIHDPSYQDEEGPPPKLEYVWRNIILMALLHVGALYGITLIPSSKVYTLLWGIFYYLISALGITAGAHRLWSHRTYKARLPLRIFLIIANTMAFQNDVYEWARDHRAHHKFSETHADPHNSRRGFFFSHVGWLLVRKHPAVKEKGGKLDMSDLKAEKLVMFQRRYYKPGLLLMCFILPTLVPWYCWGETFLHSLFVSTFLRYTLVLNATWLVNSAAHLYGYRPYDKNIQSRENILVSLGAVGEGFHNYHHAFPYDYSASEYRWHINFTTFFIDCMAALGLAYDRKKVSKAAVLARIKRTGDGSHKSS

Acyl-CoA desaturase 1 [7] = target: T4, Acyl-CoA desaturase 1 (Mus musculus, UniProt P13516); assay: Inhibition of mouse liver microsome SCD assessed as reduction in [3H]H2O production using stearoyl [9,10-3H]CoA as substrate in presence of NADH incubated for 30 mins by scintillation counting method; assay type: microsomes; in short: as §2
T4 sequence (P13516 whole entry): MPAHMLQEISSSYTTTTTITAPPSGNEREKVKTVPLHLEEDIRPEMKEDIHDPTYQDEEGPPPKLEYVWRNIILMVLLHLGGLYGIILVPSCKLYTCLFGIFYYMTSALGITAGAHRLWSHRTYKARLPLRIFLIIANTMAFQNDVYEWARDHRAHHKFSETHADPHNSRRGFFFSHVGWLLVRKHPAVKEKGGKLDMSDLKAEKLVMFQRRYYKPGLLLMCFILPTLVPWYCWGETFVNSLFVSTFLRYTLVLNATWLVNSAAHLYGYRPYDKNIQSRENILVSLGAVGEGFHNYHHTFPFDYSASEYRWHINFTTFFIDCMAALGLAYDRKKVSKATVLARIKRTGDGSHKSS

CCCCc1ccccc1NCc1ccc(C(=O)Nc2nc(CC(=O)O)cs2)s1 showed a Tmax [1] of 1 h, a bioavailability [2] of 28% and a remaining at 1 h [3] of 90%. For the same compound, the IC50 (Cytochrome P450 2A6) was greater than 50 µM, the AUC [4] was 179 µM·h and the bioavailability [5] was 16%. The IC50 (Stearoyl-CoA desaturase) was 8.8 nM, the Activity (Mus musculus) was “Dose-dependent effect” and the inhibition (Rattus norvegicus) was “Dose-dependent effect”. It also gave an IC50 (Acyl-CoA desaturase 1 [6]) of 6.5 nM and an IC50 (Acyl-CoA desaturase 1 [7]) of 5.4 nM.
